Measured values from ChEMBL document CHEMBL1137554, “Synthesis and biological evaluation of novel cytotoxic azanaphthoquinone annelated pyrrolo oximes” (Bioorg Med Chem Lett, 2007).
The source made the active and inactive calls. The rule behind the calls is not given here.

Key:
[1] = Cytotoxicity against multidrug resistant LT12 cells by XTT assay; assay type: functional, Rattus norvegicus
In short: (§1)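 XTT tetrazolium proliferation assay with 48 h compound exposure. IC50 was obtained by nonlinear regression from at least two independent experiments and reported as mean ± standard deviation.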

P388 [2] = test: Cytotoxicity against P388 cells by XTT assay; assay type: functional, Mus musculus; in short: as §1
[3] = Cytotoxicity against LT12 cells by XTT assay; assay type: functional, Rattus norvegicus; in short: as §1
L1210 [4] = test: Cytotoxicity against L1210 cells by XTT assay; assay type: functional, Mus musculus; in short: as §1
L1210 [5] = test: Cytotoxicity against vincristine-resistant L1210 cells by XTT assay; assay type: functional, Mus musculus; in short: as §1
P388 [6] = test: Cytotoxicity against adriamycin-resistant P388 Cells by XTT assay; assay type: functional, Mus musculus; in short: as §1
NCI-H460 = test: Cytotoxicity against NCIH460 cells after 48 hrs by XTT assay; assay type: functional, cell-based; conditions: for Activity: Homo sapiens; in short: as §1
SF-268 = test: Cytotoxicity against SF268 cells after 48 hrs by XTT assay; assay type: functional, cell-based; conditions: for Activity: Homo sapiens; in short: as §1
[7] = Cytotoxicity against KB/HeLa cells at 3.16 ug/ml after 48 hrs by XTT assay; assay type: functional; conditions: Homo sapiens
SK-OV-3 = test: Cytotoxicity against SKOV3 cells after 48 hrs by XTT assay; assay type: functional, cell-based, Homo sapiens; conditions: for Activity: Homo sapiens; in short: as §1
RKOp27 = test: (§2) Cytotoxicity against RKOp27 cells after 48 hrs by XTT assay; assay type: functional, cell-based; conditions: Homo sapiens; in short: as §1
[8] = Cytotoxicity against KB/HeLa cells after 48 hrs by XTT assay; assay type: functional, cell-based, Homo sapiens; in short: as §1
U-937 [9] = test: (§3) Effect on apoptosis in U937 cells assessed as increase in caspase 3 activation at <=10 uM after 24 hrs; assay type: functional, cell-based; conditions: Homo sapiens
In short: (§4)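 U937 cells were treated for 24 h at up to 10 μM. Caspase 3/7 activity was then measured by cleavage of a DEVD rhodamine-110 substrate.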

[10] = Cell cycle arrest at G2/M phase in KB/HeLa cells after 24 hrs; assay type: functional, cell-based; conditions: Homo sapiens
In short: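 KB/HeLa cells were exposed to several concentrations for 24 h alongside untreated reference cells. They were then stained with propidium iodide and analysed by flow cytometry for cell-cycle phase distribution.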

[11] = as §2; assay type: functional, cell-based, Homo sapiens; in short: as §1
U-937 [12] = test: as §3; assay type: functional, cell-based; conditions: Homo sapiens; in short: as §4; remark: listed apart in the source

Compound | Activity (NCI-H460) | Activity (SF-268) | inhibition at 3.16 µg/mL [7] | IC50 (SK-OV-3) | Activity (RKOp27) | IC50 (NCI-H460) | IC50 (SF-268) | IC50 [8] | IC50 [11] | Activity (SK-OV-3) | other results
COc1cccc2c1C(=O)c1c(O)c3c(c(O)c1C2=O)C[C@@](O)(C(=O)CO)C[C@@H]3O[C@H]1C[C@H](N)[C@H](O)[C@H](C)O1 [DOXORUBICIN] | – | – | – | – | – | – | – | – | – | – | Activity [1]: >3.4 µM; Activity (P388 [2]): 0.52 µM; Activity [3]: 0.031 µM; Activity (L1210 [4]): 0.221 µM; Activity (L1210 [5]): >3.4 µM; Activity (P388 [6]): >3.4 µM
CN(C)CCn1cc2c(c1)C(=O)c1cnccc1C2=O | inactive | inactive | < 50% | Not Active | inactive | – | – | – | – | – | –
CN(C)CCO/N=C1/c2ccncc2C(=O)c2c1ccn2CCN(C)C | – | – | – | 0.94 µmol | – | 0.23 µmol | 1.23 µmol | 0.67 µmol | 0.41 µmol | – | Activity [1]: 0.07 µM; Activity (P388 [2]): 0.02 µM; Activity [3]: 0.03 µM; Activity (L1210 [4]): 0.05 µM; Activity (L1210 [5]): 0.11 µM; Activity (U-937 [9]): Active; Activity [10]: Active; Activity (P388 [6]): 0.4 µM; Activity (U-937 [12]): Active
CN(C)CCn1ccc2c1C(=O)c1cnccc1/C2=N/O | – | – | – | > 12 µmol | – | > 12 µmol | > 12 µmol | > 12 µmol | > 12 µmol | – | –
CC(=O)O[C@H]1C(=O)[C@@]2(C)[C@H]([C@H](OC(=O)c3ccccc3)[C@]3(O)C[C@H](OC(=O)[C@H](O)[C@@H](NC(=O)c4ccccc4)c4ccccc4)C(C)=C1C3(C)C)[C@]1(OC(C)=O)CO[C@@H]1C[C@@H]2O [PACLITAXEL] | – | – | – | – | – | – | – | – | – | – | Activity [1]: 0.368 µM; Activity (P388 [2]): 0.038 µM; Activity [3]: 0.005 µM; Activity (L1210 [4]): 0.052 µM; Activity (L1210 [5]): >3.4 µM; Activity (P388 [6]): >3.4 µM
CN(C)CCn1cc2c(c1)/C(=N\O)c1ccncc1C2=O | inactive | inactive | < 50% | – | inactive | – | – | – | – | inactive | –
CO/N=C1/c2ccncc2C(=O)c2c1ccn2CCN(C)C | – | – | – | 2.24 µmol | – | 0.79 µmol | 2.43 µmol | 1.21 µmol | 1.16 µmol | – | –
CN(C)CCn1ccc2c1C(=O)c1cnccc1/C2=N/OCCO | – | – | – | 0.48 µmol | – | 0.13 µmol | 1.39 µmol | 0.66 µmol | 0.17 µmol | – | Activity [1]: 0.16 µM; Activity (P388 [2]): 0.02 µM; Activity [3]: 0.04 µM; Activity (L1210 [4]): 0.07 µM; Activity (L1210 [5]): 0.16 µM; Activity (U-937 [9]): Active; Activity [10]: Active; Activity (P388 [6]): 0.5 µM; Activity (U-937 [12]): Active
CCOC(=O)CO/N=C1/c2ccncc2C(=O)c2c1ccn2CCN(C)C | – | – | – | > 12 µmol | – | > 12 µmol | > 12 µmol | > 12 µmol | > 12 µmol | – | –
CN(C)CCO/N=C1/c2ccncc2C(=O)c2cn(CCN(C)C)cc21 | inactive | inactive | < 50% | – | inactive | – | – | – | – | inactive | –
CCOC(=O)CO/N=C1/c2ccncc2C(=O)c2cn(CCN(C)C)cc21 | inactive | inactive | < 50% | – | inactive | – | – | – | – | inactive | –
CN(C)CCn1ccc2c1C(=O)c1cnccc1C2=O | – | – | – | 13.87 µmol | – | 3.84 µmol | 4.71 µmol | 11.04 µmol | 2.35 µmol | – | –
CO/N=C1/c2ccncc2C(=O)c2cn(CCN(C)C)cc21 | inactive | inactive | < 50% | – | inactive | – | – | – | – | inactive | –
CN(C)CCn1cc2c(c1)/C(=N\OCCO)c1ccncc1C2=O | inactive | inactive | < 50% | – | inactive | – | – | – | – | inactive | –
